Measured values: the EternaBench riboswitch data

Test system: MS2 coat protein
Experiment: apparent Kd, MS2 coat protein; higher = weaker binding; RNA-MaP array; FMN 200 µM where present
Outline: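 Stalled E. coli RNA polymerase produced the designs on Illumina sequencing-chip clusters. SNAP-549-labelled MS2 coat protein was added from 0.7 or 1.5 nM, doubling to 3 µM, without and then with constant ligand, in 100 mM Tris-HCl pH 7.5, 80 mM KCl, 4 mM MgCl2, BSA, DTT, yeast tRNA and Tween-20. The apparent Kd is the median of filtered per-cluster fits of green signal normalised to red-channel RNA signal and control-cluster median Fmax.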

[1] = designed as: ON switch for flavin mononucleotide, no ligand
[2] = ligand present: flavin mononucleotide, designed as: ON switch for flavin mononucleotide
[3] = designed as: OFF switch for flavin mononucleotide, no ligand
[4] = ligand present: flavin mononucleotide, designed as: OFF switch for flavin mononucleotide

Sequence	apparent Kd [1] [nM]	apparent Kd [2] [nM]	apparent Kd [3] [nM]	apparent Kd [4] [nM]
GCGUUCAUGUAGAAGGUACCUACAACAUAUUAUAAACGCUAGACACAUGAGGAUCACCCAUGUUGUAAGGAUAUACAUGAACGC	49	22		
GCGUUCUUGUAGAAGGUACAUAAAAUCUAUUUUUAACACAUGAAACAUGAGGAUCACCCAUGUUGUAAGGAUAUACAUGAACGC	7.03	5.88		
GCGUUGUUGUAGAAGGUACAUGAAUACUUUUAUUACCUCAAGUAACAUGAGGAUCACCCAUGUAGUAAGGAUAUACAUGAACGC	35.1	24.3		
GCGUUUACGGUUGACACUUAGCGAGAGGAUAUGGAAAACAAGACAUGAGGAUCACCCAUGUACUAUCAGAAGGCUCGAGUACGC	8.65	5.29		
GCUAAUAUUUUGUUAAAUGUAUUUUGAGAAGGCAUACACAUGAGGAUCACCCAUGUAAUUUGUAAUGAGGAUAUCAUGAUGUGC	115	31.5		
GCUACUUAUUUUAAUUAUGAUUUACUAGAAGGUAGAUACAUGAGGAUCACCCAUGUUUAGAGUUCUAAGGAUAUAGUUUUUAGC	8.25	7.24		
GCUAGAGCAGGAUAUCUAGAUCCACACAUGAGGAUCACCCAUGUACAGUCGAAAGACUGAAGAGAAGGGCUCUAGC			69.7	92.7
GCUAGUAUUGCAGGAUAUUGAUAUUAAUUAUGGCAAGAAGGGCAUUACAUGAGGAUCACCCAUGUUUUCCUUAGUCAUACUAGC			5.33	5.39
GCUAUAGAUGUAGGAUAUCAUAUAGAAGCUAUGUGAGAAGGACAUGAGGAUCACCCAUGUCAAUGGAUGGAGCGAAGUUAUGGC			43.4	57.7
GCUAUAGAUGUAGGAUAUCAUAUAGAAGCUAUGUGAGAAGGACAUGAGGAUCACCCAUGUCAAUGGCUGGAGCGAAGUUAUGGC			30.4	35.2
GCUAUAGAUGUAGGAUAUGAUAUAGAAGCUAUGUCAGAAGGACAUGAGGAUCACCCAUGUCAAUGGAUGGAGAGAAGAUAUGGC			64.2	69.3
GCUCGGAGAGGAUAUACAUGAGGAUCACCCAUGUAGGUAAGCAGCGAUGGCAGUCCAUGUAGAAGGUUCAGGUG			43.4	49.7
GCUCUGCGAGGAUAUACAUGAGGAUCACCCAUGUGCGAGUUACUUGUGAGGUCGGUUGGUAGAAGGCGCGGAGG			106	89.8
GCUGACGAUGUAGGAUAUCUCGACGAUAAGUCGAGAGAAGGACAUGAGGAUCACCCAUGUACUCUAACGUCAGCGAGGAAACUC			17.2	18.5
GCUGCAAAGUAAGGAUAUGCCUAGGAAACCUAGGCAGAAGGUACAUGAGGAUCACCCAUGUUAACGCAAAGCGAAUAAAGCAGC			18.1	24.1
GCUGGGUCAGGAUAUACAAGAUCGAAAGAUCAAAGAUUCGUACAUGAGGAUCACCCAUGUAGAAGGGACUGGGC			23.4	31.7
GCUGUCGCAUGAGGAUAUGGACAGCUUUGCUGUCCAGAAGGCAUGUCGAUAGACAUGAGGAUCACCCAUGUAGUAAAGACAGCA	588	64.6		
GCUUCACAUGAGGAUCACCCAUGUCUUCGGAGUCGAGGAUAUGGUCACUGUAAACAGUGGCCAGAAGGCGAGGAGC	54.1	35		
GCUUGUGAAGGAUAUACUGGCGACAUGCGCUCGACACGCGCACAUGAGGAUCACCCAUGUAGAAGGUCAAACAU			20.9	21.3
GCUUUCGCAUGAGGAUAUGCUCGAGUUUAGAGAGCAGAAGGCAUGUCAUAAGACAUGAGGAUCACCCAUGUAGUUAAAAUUGCA	164	10.7		
GGAAAACAUGAGGAUCACCCAUGUAAGGAUAUGCAAAAGGAUAUAGAAGGAAAAAAAAGCAGAAGGUACAAAGG			39.9	74.8

Sequence	apparent Kd [1] [nM]	apparent Kd [2] [nM]	apparent Kd [3] [nM]	apparent Kd [4] [nM]
GGAAAACAUGAGGAUCACCCAUGUGAGGAUAUCGAUGUCCAAAAAGAAGUGCGGGACUCGAGAAGGCACUUGGA			52.7	37.5
GGAAAACAUGAGGAUCACCCAUGUGAGGAUAUCGAUGUCCAGGGCCUGGUGCGGGACUCGAGAAGGCACUGGGA			62.9	126
GGAAAGCAAGGAUAUGCAAACAAACAAACAAACAAAAGGGAACAUGAGGAUCACCCAUGUAGAAGGUGCAAACA			40.8	32.5
GGAAAUCAUGUAGGAUAUGCAUGGCGAAGCUACGCAGAAGGACAUGAGGAUCACCCAUGUUAUAGCGUCCGAGAAAGGAUGCAA			111	167
GGAAGACAAAGUCUUCCAAUUCGAACAUGAGGAUCACCCAUGUAGGAUAUGCUACUCAAAGAGUAGCAGAAGGACAUGUGCUUU			37.3	164
GGAAGACAUGAGGAUCACCCAUGUGGGAUUAUGGGAGGAUAUACAAAGACGAGAGUCAGAGUAGAAGGCCUAGGAU	84.3	33.9		
GGACAGUCAGGAUAUACAUGAGGAUCACCCAUGUUGAGAUGUGAAAGGGCGGGAGUAGGUAGAAGGGACGAGAG			31.3	27.5
GGACAUGUCGUCUACAUGAGGAUCACCCAUGUCGAUAGACAUGAGGAUAUCGAUACAAAUUGUAUCGAGAAGGCAUGCAUGUCC	44.9	23		
GGACAUGUCGUUUACAUGAGGAUCACCCAUGUCGAUAGACAUGAGGAUAUCGAUACAAAUUGUAUCGAGAAGGCAUGCAUGUCC	91.2	23.5		
GGACAUUUACAGAAGGGCAAGCUCGAAAGAGGAGAAAGAGAACGAGCUUGCAGGAUAUGUUGAACAUGAGGAUCACCCAUGUCU	9.75	7.69		
GGACAUUUACAGAAGGGCAAGUUAGAUAGUGAAUAUUUAGAUCUGACUUGCAGGAUAUGUUGAACAUGAGGAUCACCCAUGUCC	13.7	10.8		
GGACCGCGCAGAGUUGGCGGUCGGCAGGAUAUGACAUGAGGAUCACCCAUGUGAACUCCAUUGGGUCAGAAGGGCCACGACACA			22.4	107
GGACCGUGCAGAGUUCGCGGUCGGCAGGAUAUGACAUGAGGAUCACCCAUGUGAACUCCAUUGGGUCAGAAGGGCCACGACACA			19.8	78
GGACGACACAUCUACAUGAGGAUCACCCAUGUCGAAAGACAUGAGGAUAUGCAUCCUAAUUGGAUGCAGAAGGCAUGGUCGUCC	1210	70.3		
GGACGCUAAGGAUAUACAUGAGGAUCACCCAUGUAGCCCGAAAGGGCGCGUUCCUUCUGUAGAAGGUGGCUAAA			17	25.4
GGACGUCACAUCUACAUGAGGAUCACCCAUGUCAAAAGACAUGAGGAUAUGCUUCCUAAUUGGAAGCAGAAGGCAUGGACGUCC	1210	67.5		
GGACGUCACAUGAACAUGAGGAUCACCCAUGUAAAUUCUCAUGAGGAUAUGGUUCCUAAUUGGAACCAGAAGGCGUGGACGUCC	957	430		
GGACGUCACAUUAACAUGAGGAUCACCCAUGUCUCUUGACAUGAGGAUAUGGAUCCUAAUUGGAUCCAGAAGGCAUGGACGUCC	1220	97.2		
GGACGUCAGAUUAACAUGAGGAUCACCCAUGUCUUUUGACAUGAGGAUAUGCAACCUAAUUGGUUGCAGAAGGCAUGGACGUCC	917	85.2		
GGACGUCAGAUUAACAUGAGGAUCACCCAUGUCUUUUGACAUGAGGAUAUGCAACGUAAUUCGUUGCAGAAGGCAUGGACGUCC	1010	89.8		
